Compounds with a hit are over-represented: about 2.5% of the library has one in this group of screens.
PfGluPho inh = PfG6PD enzyme inhibitors, primary screen, biochemical, fluorescence intensity, uHTS; glucose-6-phosphate dehydrogenase-6-phosphogluconolactonase (Plasmodium falciparum 3D7); PfGluPho enzyme, NADPH resazurin-diaphorase fluorescence; inhibition, % at 20 µM; hit rate 0.78% among 350,000; AID 504690, 2011;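 active = inhibition reaching at least a set limit at 20 µM in the primary screen, cut at about 59% in these data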;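 note: 0% = DMSO wells with substrate and 100% = DMSO wells lacking glucose-6-phosphate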
HKDC1 inhibitor = HKDC1 hexokinase inhibitors, primary screen, biochemical, fluorescence, uHTS | inhibition, % at 20 µM | recombinant HKDC1, G6PDH/diaphorase resazurin coupled fluorescence | hit rate 0.16% among 340,000;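 active = inhibition above about 35% when tested at 20 µM, limit read from the data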;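 note: plate controls were DMSO wells with enzyme for no effect and DMSO wells lacking enzyme for full effect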
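System: Recombinant HKDC1 hexokinase | Amount: HKDC1 at 5 µg/mL | Reagent: Glucose with 1 mM ATP | Doses: Single 20 µM dose | Incubation: Reaction time 90 min, room temperature, protected from light | Signal: Coupled resazurin fluorescence, excitation 525 nm, emission 613 nm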
PHOSPHO1 inh = PubChem AID 1565; Phosphoethanolamine/phosphocholine phosphatase (Homo sapiens), Q8TCT1; recombinant PHOSPHO1, absorbance phosphatase assay; inhibition, % at 13.3 µM; hit rate 1.1% among 290,000; in the data active = inhibition above about 60%
Target sequence (Q8TCT1 whole entry, looked up): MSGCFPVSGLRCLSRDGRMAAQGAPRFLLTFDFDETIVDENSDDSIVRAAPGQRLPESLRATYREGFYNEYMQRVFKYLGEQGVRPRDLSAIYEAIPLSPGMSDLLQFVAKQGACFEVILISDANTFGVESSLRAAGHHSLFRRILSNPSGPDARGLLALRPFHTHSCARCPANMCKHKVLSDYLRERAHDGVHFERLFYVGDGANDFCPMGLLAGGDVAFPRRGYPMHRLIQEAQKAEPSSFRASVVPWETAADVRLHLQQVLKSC
TbHK1 inh = Trypanosoma brucei hexokinase 1 inhibitors, primary screen, biochemical, G6PDH-coupled NADH absorbance, MLSCN library | hexokinase 1 [Trypanosoma brucei] | hit rate 0.11% among 220,000 | recombinant TbHK1, G6PDH-coupled NADH A340 | AID 1430, 2008 | inhibition, % at 10 µM;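 active = inhibition of 50% or more in the single-dose primary screen; inactive = inhibition below 50%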
EP2 mod = EP2 receptor modulators, cAMP readout, primary screen, cell-based, HTRF cAMP, PGE2 stimulation; Prostaglandin E2 receptor EP2 subtype (Homo sapiens), P43116; EP2-expressing cells, cAMP HTRF FRET, PGE2 co-stimulation; induction, % at 25 µM; hit rate 0.83% among 260,000; AID 940, 2007;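 active = compounds whose cAMP rise, as percent of the full-agonist control response, exceeds 60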;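 note: rat C6 glioma line stably carrying human EP2 under a CMV promoter; the protocol text gives 20 µM as final concentration; 100% = response of wells given 1 µM PGE2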
Target sequence (P43116 whole entry, looked up): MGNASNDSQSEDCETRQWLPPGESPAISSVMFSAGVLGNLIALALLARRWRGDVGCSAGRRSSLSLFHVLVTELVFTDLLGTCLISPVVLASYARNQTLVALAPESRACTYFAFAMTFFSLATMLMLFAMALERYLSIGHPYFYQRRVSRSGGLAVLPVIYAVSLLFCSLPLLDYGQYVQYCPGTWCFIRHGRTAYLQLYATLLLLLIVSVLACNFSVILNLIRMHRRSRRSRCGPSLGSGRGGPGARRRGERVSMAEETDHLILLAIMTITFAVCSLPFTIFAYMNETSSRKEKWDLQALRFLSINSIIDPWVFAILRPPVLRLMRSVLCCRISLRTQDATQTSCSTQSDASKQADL
EP2 antag = human EP2 receptor antagonists, primary screen, TR-FRET cAMP, C6 glioma cells; Prostaglandin E2 receptor EP2 subtype (Homo sapiens), P43116; C6 glioma cells expressing human EP2; cells stimulated with saturating PGE2; inhibition, % at 25 µM; hit rate 0.52% among 260,000; AID 1422, 2008;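 active = percent inhibition above 40 after rounding to a whole number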;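 note: rat C6 glioma host cells with rolipram phosphodiesterase inhibitor present; the protocol text gives 20 µM as final concentration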
PfG6PD confirm = PfG6PD inhibitors, hit retest, confirmation, biochemical, fluorescence intensity, single concentration | shares compounds with PfGluPho inh | recombinant PfGluPho, NADPH-diaphorase-resazurin fluorescence | inhibition, % at 20 µM | hit rate 34% among 2,400 | AID 504753, 2011;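 active = inhibition of at least 50% at 20 µM in any single replicate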;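 note: 0% = DMSO with substrate and 100% = DMSO lacking glucose-6-phosphate substrate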
Diaph ctr 10uM = diaphorase inhibitors and chemical oxidizers, confirmation, counter-screen for P. falciparum G6PD inhibitor project, biochemical, fluorescence intensity, 10 µM NADPH; shares compounds with PfGluPho inh; inhibition, % at 20 µM; hit rate 39% among 820; diaphorase-coupled resazurin reduction, NADPH 10 uM; AID 504862, 2011;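 active = average inhibition reaching 50% or more with the compound at 20 µM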;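 note: resorufin red fluorescence formed as diaphorase reduces resazurin using NADPH; 0% = DMSO with enzyme and 100% = DMSO without enzyme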
Diaph ctr 30uM = diaphorase inhibitors and chemical oxidizers, confirmation, counter-screen for P. falciparum G6PD inhibitor project, biochemical, fluorescence intensity, 30 µM NADPH; shares compounds with PfGluPho inh; Diaphorase/resazurin coupled assay, resorufin fluorescence; inhibition, % at 20 µM; hit rate 29% among 820; AID 504863, 2011;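 active = inhibition averaging 50% or more, tested at 20 µM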;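 note: 0% = DMSO with enzyme and 100% = DMSO wells lacking diaphorase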
* = called active by the depositor.

How did O=C(N=Nc1c(O)[nH]c2ccccc12)c1cc(-c2cccs2)[nH]n1 do in these assays?
PfGluPho inh: 92.4*; HKDC1 inhibitor: 10.8; PHOSPHO1 inh: -5.6; TbHK1 inh: -30.1; EP2 mod: -23.9; EP2 antag: 4.6; PfG6PD confirm: 38.6

What do the screens show for `O=C(c1nc2ccccc2s1)C1CCNCC1`?
EP2 mod: -47.9

What do the screens show for `CC(C)=CCOc1c2ccoc2cc2oc(=O)ccc12`?
PfGluPho inh: 72.4*; HKDC1 inhibitor: 2.2; PHOSPHO1 inh: 1.1; TbHK1 inh: -6.2; EP2 mod: 52.7; EP2 antag: 6.7; PfG6PD confirm: 30.6

How did O=c1cc(CN2CCN(c3ccc(O)cc3)CC2)nc2scc(-c3ccccc3)n12 do in these assays?
PfGluPho inh: 65.4*; HKDC1 inhibitor: 7.4; PHOSPHO1 inh: 47.0; TbHK1 inh: -3.6; EP2 mod: 0.5; EP2 antag: -0.6; PfG6PD confirm: 29.0

Results for O=C(Cc1csc(N2CCOCC2)n1)N/N=C/c1ccc(O)c(O)c1O ?
PfGluPho inh: 72.4*; HKDC1 inhibitor: 21.7; PHOSPHO1 inh: 9.5; TbHK1 inh: 7.2; EP2 mod: 17.3; EP2 antag: 13.6; PfG6PD confirm: 61.9*; Diaph ctr 10uM: 57.0*; Diaph ctr 30uM: 64.4*

What do the screens show for `Cc1cccc(C)c1NC1=NC(=S)N(c2ccccc2)C12CCOC(C)(C)C2` (stereo not given)?
PfGluPho inh: -15.2; HKDC1 inhibitor: 0.7; PHOSPHO1 inh: 6.8; TbHK1 inh: 8.3; EP2 mod: 33.2; EP2 antag: 3.1

Results for COc1ccccc1N=Nc1ccc(O)c2ncccc12 ?
PfGluPho inh: 20.3; HKDC1 inhibitor: 3.7; PHOSPHO1 inh: -12.2

Results for Cc1ccsc1CN(CCCO)Cc1cccc(F)c1F ?
EP2 mod: 22.9; EP2 antag: 3.9

How did O=C(COc1ccccc1-c1ccccc1)N/N=C/c1cccc2ccccc12 do in these assays?
PfGluPho inh: 10.8; HKDC1 inhibitor: 1.4; PHOSPHO1 inh: 34.3; TbHK1 inh: -6.3; EP2 mod: -2.7; EP2 antag: 13.0

Results for O=C(O)CNS(=O)(=O)c1ccc2c3c(cccc13)C(=O)N2 ?
PfGluPho inh: 16.1; HKDC1 inhibitor: 8.9; PHOSPHO1 inh: -6.3; EP2 mod: -37.7; EP2 antag: 15.3

Results for COc1cccc2c1-c1c(C(=O)O)cccc1C2=O ?
PfGluPho inh: 2.0; HKDC1 inhibitor: -1.7; PHOSPHO1 inh: 13.9

Results for CCOc1ccc(-n2cc(-c3ccc(OC)c(OC)c3)[nH]c2=S)cc1 ?
PfGluPho inh: 65.6*; HKDC1 inhibitor: 2.7; PHOSPHO1 inh: 12.3; TbHK1 inh: -2.4; EP2 mod: -55.2; EP2 antag: 7.2; PfG6PD confirm: 29.6

What do the screens show for `O=C(C1CCCCC1)N1CCC(Cn2nc(-c3ccco3)ccc2=O)CC1`?
EP2 mod: -26.7

How did O=C(CSc1nnc(-c2ccco2)o1)Nc1cccc(F)c1 do in these assays?
EP2 mod: -42.7; EP2 antag: 6.2

How did Cc1ccc(/C=C/C(=O)NC2CCCCCCC2)o1 do in these assays?
PfGluPho inh: 80.7*; HKDC1 inhibitor: 2.6; PHOSPHO1 inh: -4.4; TbHK1 inh: -10.3; EP2 mod: -56.0; EP2 antag: 20.0; PfG6PD confirm: 51.8*; Diaph ctr 10uM: 3.1; Diaph ctr 30uM: -2.5

Results for CCOC(=O)c1cc(S(=O)(=O)NCc2ccco2)cn1C ?
PfGluPho inh: -0.8; HKDC1 inhibitor: -4.8; PHOSPHO1 inh: 14.0

What do the screens show for `Nc1ccc(Oc2ncccn2)cc1`?
PfGluPho inh: 66.3*; HKDC1 inhibitor: 20.9; PfG6PD confirm: 26.5

How did CN(C)C(=S)NC(=S)Nc1ccc2ccccc2c1 do in these assays?
PfGluPho inh: 70.8*; HKDC1 inhibitor: 6.2; PfG6PD confirm: 6.1

What do the screens show for `CC(C)c1nnc(NC(=O)Cn2nnc3ccccc32)s1`?
EP2 mod: -6.8; EP2 antag: 4.3

How did CCOC(=O)c1c(C)[nH]c(C)c1C(=O)COC(=O)c1cc2ccccc2cc1O do in these assays?
PfGluPho inh: 103.0*; HKDC1 inhibitor: 0.1; PHOSPHO1 inh: -4.5; TbHK1 inh: -7.6; EP2 mod: 3.1; EP2 antag: 12.6; PfG6PD confirm: 5.3

How did O=C(Nc1nnc(C2CC2)s1)c1ccc(Cl)nc1 do in these assays?
PfGluPho inh: 80.3*; HKDC1 inhibitor: 2.5; PfG6PD confirm: 57.6*; Diaph ctr 10uM: 63.6*; Diaph ctr 30uM: 49.6

How did COc1ccc(N)cc1-n1c(C)ccc1C do in these assays?
PfGluPho inh: 78.2*; HKDC1 inhibitor: 14.2; PHOSPHO1 inh: 11.7; TbHK1 inh: -7.7; EP2 mod: 31.6; EP2 antag: 14.5; PfG6PD confirm: 12.9

What do the screens show for `Cc1ccc(N(O)C(C)(C)C)cc1`?
PfGluPho inh: 71.9*; HKDC1 inhibitor: 1.6; PfG6PD confirm: 8.4

What do the screens show for `CCc1ccccc1N1CSC2=C(C#N)C(c3ccccc3F)CC(=O)N2C1` (stereo not given)?
PfGluPho inh: 74.1*; HKDC1 inhibitor: 13.4; PHOSPHO1 inh: 61.0*; TbHK1 inh: -9.4; EP2 mod: 4.1; EP2 antag: 9.8; PfG6PD confirm: 51.0*; Diaph ctr 10uM: -16.8; Diaph ctr 30uM: -12.5

What do the screens show for `CC[C@@H](Cn1nnc2ccccc2c1=O)NC(=O)Cn1c(C)c(C(C)=O)c2ccccc21`?
EP2 mod: -251.9; EP2 antag: 6.0

What do the screens show for `C=CCn1c(SCc2ccccc2)nc2scc(-c3ccc(C)o3)c2c1=O`?
PfGluPho inh: 8.1; HKDC1 inhibitor: -1.0; PHOSPHO1 inh: -128.8; TbHK1 inh: -14.9; EP2 mod: 19.2; EP2 antag: 9.8

What do the screens show for `CC(=O)CSc1nc2ccccc2s1`?
PfGluPho inh: -9.3; HKDC1 inhibitor: -4.7; PHOSPHO1 inh: -60.9; TbHK1 inh: -0.3; EP2 mod: -20.6; EP2 antag: 9.2

Screening results (PubChem BioAssay)
